Paper PMC9416874 (Carbohydrate research, 2014)

Legend:
[1] = biological target: T1, His6-Pd2,6ST(16–497) (Photobacterium damselae, UniProt O66375); experiment: donor hydrolysis, capillary electrophoresis, Michaelis-Menten fit; assay type: biochemical; conditions: donor hydrolysis (water as acceptor); pH 8.0; 37 °C
T1 sequence (O66375 16-497): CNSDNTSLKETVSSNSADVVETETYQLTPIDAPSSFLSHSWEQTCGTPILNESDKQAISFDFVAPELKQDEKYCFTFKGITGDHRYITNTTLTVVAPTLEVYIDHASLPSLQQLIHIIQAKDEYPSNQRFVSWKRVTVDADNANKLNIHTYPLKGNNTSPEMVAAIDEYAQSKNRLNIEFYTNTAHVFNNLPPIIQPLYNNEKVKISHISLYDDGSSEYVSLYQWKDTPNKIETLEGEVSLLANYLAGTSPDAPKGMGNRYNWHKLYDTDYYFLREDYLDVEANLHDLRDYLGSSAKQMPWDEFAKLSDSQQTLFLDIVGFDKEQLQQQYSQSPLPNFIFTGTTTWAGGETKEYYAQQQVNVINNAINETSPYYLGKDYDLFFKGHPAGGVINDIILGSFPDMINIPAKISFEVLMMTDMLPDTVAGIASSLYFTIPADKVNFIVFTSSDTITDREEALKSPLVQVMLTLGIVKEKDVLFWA
In short: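 Recombinant enzyme (6 μM) was incubated with CMP-Neu5Ac (10, 20, 40, 60, 80 and 100 mM) in 200 mM Tris-HCl pH 8.0 for 20 min, with no acceptor, in duplicate. Reactions were stopped with ethanol and centrifuged. Supernatants were run by capillary electrophoresis in 25 mM sodium tetraborate pH 9.4, with PDA detection at 200 and 254 nm. Kinetic parameters came from a Michaelis-Menten fit of the duplicate means.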

[2] = biological target: T2, Psp2,6ST(15–501)-His6 (Photobacterium sp. JT-ISH-224, UniProt A8QYL1, A366G); experiment: sialyltransfer, HPLC with fluorescence detection, Michaelis-Menten fit; assay type: biochemical; conditions: 20 °C, labelled compound
T2 sequence (A8QYL1 15-501 A366G): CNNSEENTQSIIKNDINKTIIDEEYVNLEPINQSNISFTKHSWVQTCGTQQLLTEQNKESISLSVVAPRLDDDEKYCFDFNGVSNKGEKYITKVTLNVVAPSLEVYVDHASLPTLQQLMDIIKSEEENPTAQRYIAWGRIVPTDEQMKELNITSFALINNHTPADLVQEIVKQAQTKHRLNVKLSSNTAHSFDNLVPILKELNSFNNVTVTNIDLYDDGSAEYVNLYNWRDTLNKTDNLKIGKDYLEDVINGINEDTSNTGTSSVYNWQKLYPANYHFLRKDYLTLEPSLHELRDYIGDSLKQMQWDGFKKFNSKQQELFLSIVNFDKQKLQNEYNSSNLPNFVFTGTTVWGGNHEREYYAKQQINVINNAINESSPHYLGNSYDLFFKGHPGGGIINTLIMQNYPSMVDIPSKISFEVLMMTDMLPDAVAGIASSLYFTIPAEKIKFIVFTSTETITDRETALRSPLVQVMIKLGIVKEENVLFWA

[3] = substrate: CC(=O)N[C@H]1[C@H]([C@H](O)[C@H](O)CO)O[C@](OP(=O)(O)OC[C@H]2O[C@@H](n3ccc(N)nc3=O)[C@H](O)[C@@H]2O)(C(=O)O)C[C@@H]1O; experiment: donor hydrolysis, capillary electrophoresis, Michaelis-Menten fit; assay type: biochemical, Photobacterium sp. JT-ISH-224; conditions: donor hydrolysis (water as acceptor), pH 8.0, 20 °C
[4] = substrate: Cc1cc(=O)oc2cc(O[C@@H]3O[C@H](CO)[C@@H](O[C@@H]4O[C@H](CO)[C@H](O)[C@H](O)[C@H]4O)[C@H](O)[C@H]3O)ccc12; experiment: sialyltransfer, HPLC with fluorescence detection, Michaelis-Menten fit; assay type: biochemical, Photobacterium sp. JT-ISH-224; conditions: CMP-Neu5Ac 1.0 mM, pH 8.0, 20 °C
[5] = substrate: CC(=O)N[C@H]1[C@H]([C@H](O)[C@H](O)CO)O[C@](OP(=O)(O)OC[C@H]2O[C@@H](n3ccc(N)nc3=O)[C@H](O)[C@@H]2O)(C(=O)O)C[C@@H]1O; experiment: as above; assay type: biochemical, Photobacterium sp. JT-ISH-224; conditions: LacβMU 1.0 mM as acceptor, pH 8.0, 20 °C

CC(=O)N[C@H]1[C@H]([C@H](O)[C@H](O)CO)O[C@](OP(=O)(O)OC[C@H]2O[C@@H](n3ccc(N)nc3=O)[C@H](O)[C@@H]2O)(C(=O)O)C[C@@H]1O [CMP-Neu5Ac]
Km (mM) [1]: (1.8±0.4)×10 mM

GalNAcα2AA
Km ([2]; CMP-Neu5Ac 4.0 mM, pH 5.0): 5.5 ± 1 mM

CC(=O)N[C@H]1[C@@H](O[C@H](C)[C@H](N)C(=O)O)O[C@H](CO)[C@H](O)[C@@H]1O [GalNAcαThr]
Km ([2]; CMP-Neu5Ac 4.0 mM, pH 8.0): 7.2 ± 3 mM

CC(=O)N[C@H]1[C@@H](OC[C@H](N)C(=O)O)O[C@H](CO)[C@H](O)[C@@H]1O [GalNAcαSer]
Km ([2]; CMP-Neu5Ac 2.0 mM, pH 8.0): 1.7 ± 0.7 mM

B1: Psp2,6ST(15–501)-His6 (Photobacterium sp. JT-ISH-224) (protein)
chain: CNNSEENTQSIIKNDINKTIIDEEYVNLEPINQSNISFTKHSWVQTCGTQQLLTEQNKESISLSVVAPRLDDDEKYCFDFNGVSNKGEKYITKVTLNVVAPSLEVYVDHASLPTLQQLMDIIKSEEENPTAQRYIAWGRIVPTDEQMKELNITSFALINNHTPADLVQEIVKQAQTKHRLNVKLSSNTAHSFDNLVPILKELNSFNNVTVTNIDLYDDGSAEYVNLYNWRDTLNKTDNLKIGKDYLEDVINGINEDTSNTGTSSVYNWQKLYPANYHFLRKDYLTLEPSLHELRDYIGDSLKQMQWDGFKKFNSKQQELFLSIVNFDKQKLQNEYNSSNLPNFVFTGTTVWAGNHEREYYAKQQINVINNAINESSPHYLGNSYDLFFKGHPGGGIINTLIMQNYPSMVDIPSKISFEVLMMTDMLPDAVAGIASSLYFTIPAEKIKFIVFTSTETITDRETALRSPLVQVMIKLGIVKEENVLFWA
kcat [3]: 4.83 ± 0.5 s⁻¹ | kcat/Km [3]: 283 M⁻¹ s⁻¹

B2: Psp2,6ST(15–501)-His6 (Photobacterium sp. JT-ISH-224; A366G) (protein)
chain: CNNSEENTQSIIKNDINKTIIDEEYVNLEPINQSNISFTKHSWVQTCGTQQLLTEQNKESISLSVVAPRLDDDEKYCFDFNGVSNKGEKYITKVTLNVVAPSLEVYVDHASLPTLQQLMDIIKSEEENPTAQRYIAWGRIVPTDEQMKELNITSFALINNHTPADLVQEIVKQAQTKHRLNVKLSSNTAHSFDNLVPILKELNSFNNVTVTNIDLYDDGSAEYVNLYNWRDTLNKTDNLKIGKDYLEDVINGINEDTSNTGTSSVYNWQKLYPANYHFLRKDYLTLEPSLHELRDYIGDSLKQMQWDGFKKFNSKQQELFLSIVNFDKQKLQNEYNSSNLPNFVFTGTTVWGGNHEREYYAKQQINVINNAINESSPHYLGNSYDLFFKGHPGGGIINTLIMQNYPSMVDIPSKISFEVLMMTDMLPDAVAGIASSLYFTIPAEKIKFIVFTSTETITDRETALRSPLVQVMIKLGIVKEENVLFWA
Km [4]: (4.1±0.4)×10^−1 mM | kcat [4]: 1.67 ± 0.167 s⁻¹ | kcat/Km [4]: 4000 M⁻¹ s⁻¹ | Km [5]: (6.3±0.5)×10^−1 mM | kcat [5]: 2.17 ± 0.167 s⁻¹ | kcat/Km [5]: 3500 M⁻¹ s⁻¹
